Entries after “also recorded” stand apart in the source; their conditions may differ. Like-named read-outs stand apart in the source and are kept apart here. Marks after values point to notes of the source that are not given here.
Assays:
SIV [1] = settings: weekly oral islatravir; cited from earlier work
[2] = cited from earlier work
SIV [3] = settings: once‐weekly oral islatravir; cited from earlier work
Study 1 [4] = format: in vivo, human
How it was run: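 Double-blind, randomized, alternating-panel single-dose design: 3 panels of 8 (6 active, 2 placebo) received an oral suspension or the vehicle as placebo. Assessments were vital signs, 12-lead ECGs, and hematology and blood chemistry at prespecified times. Adverse events were recorded from consent through 21 days after treatment ended. Placebo recipients were pooled. Participants were adults 18–60 y, BMI ≤32 kg/m2, men or women of nonchildbearing potential.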

HIV‐1 = settings: cited from earlier work
Study 1 [5] = format: in vivo, human; remark: listed apart in the source
How it was run: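 Fasted single oral-suspension doses, with 30 mg also given after a high-fat breakfast (55.6 g fat, 55 g carbohydrate, 31.1 g protein), 6 active and 2 placebo per panel. Plasma was sampled predose to ~96 h and analysed by protein precipitation and reversed-phase LC-MS/MS (LLOQ 1.00 ng/ml; range 1.00–1000.00 ng/ml). Log-transformed values went into a mixed model (treatment fixed, subject random), giving a fed/fasted geometric mean ratio with 90% CI.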

Study 2 = format: in vivo, human; settings: for Accumulation ratio: week 3 / week 1, plasma islatravir AUC0–168 h / Accumulation ratio: week 3 / week 1, plasma islatravir Cmax: LS mean difference (90% CI); for AUC(0-t): Plasma islatravir AUC0–168 h; for AUC(0-t) / Cmax: LS mean (95% CI); for Cmax: Plasma islatravir Cmax
How it was run: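 Capsules of 10, 30 or 100 mg were given once weekly for 3 weeks, fasted (6 active, 2 placebo per panel). Plasma was sampled predose to ~168 h after dosing and measured by reversed-phase LC-MS/MS after protein precipitation (LLOQ 1.00 ng/ml). […] Week 3/week 1 ratios are back-transformed with 90% CI.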

[6] = Study 2 safety and tolerability; format: in vivo, human
How it was run: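 Double-blind, randomized, serial-panel multiple-dose design: 3 panels of 8 (6 active, 2 placebo) took capsules once weekly for 3 weeks, at least 10 days between panels. Assessments were vital signs, 12-lead ECGs, and hematology and blood chemistry at prespecified times. Adverse events were monitored from consent through 21 days after the last dose. Placebo data were pooled. Participants were adults 18–60 y, BMI ≤32 kg/m2, without HIV.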

Study 1 [7] = format: in vivo, human; settings: for Intracellular islatravir‐TP AUC0–168 h / Intracellular islatravir‐TP AUC0–∞ / Intracellular islatravir‐TP C168 h / Intracellular islatravir‐TP Cmax: PBMC, LS geometric mean (95% CI)
How it was run: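 PBMCs from healthy adults were collected up to ~336 h after single oral doses, fasted or after a high-fat meal (30 mg). Cells were lysed in methanol-containing solvent, protein-precipitated, and triphosphate was measured by ion-exchange LC-MS/MS (LLOQ 0.50 ng/ml; range 0.50–200.00 ng/ml). Concentrations were carryover-corrected when predose exceeded 5% of Cmax. Results are LS geometric means (95% CI) from a log-scale mixed model; fed/fasted ratios have 90% CI.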

[8] = format: in vivo, human; settings: for Tmax: human, PBMCs, oral
How it was run: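 Healthy adults took weekly oral capsules (10, 30, 100 mg) for 3 weeks. PBMCs were collected up to ~336 h after the last dose and triphosphate was quantified by ion-exchange LC-MS/MS (LLOQ 0.50 ng/ml). Tmax is observed. […] LS means are given with 95% CI.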

[9] = human, plasma, oral, 100 mg, Study 2, 100 mg once weekly, Week 1
[10] = human, plasma, oral, 100 mg, Study 2, 100 mg once weekly, Week 3
[11] = up to 100 mg once weekly for 3 weeks
[12] = Study 2, 10 mg once weekly, Week 1, LS mean (95% CI)
[13] = Study 2, 10 mg once weekly, Week 3, LS mean (95% CI)
[14] = Study 2, 30 mg once weekly, Week 1, LS mean (95% CI)
[15] = Study 2, 30 mg once weekly, Week 3, LS mean (95% CI)
[16] = Study 2, 100 mg once weekly, Week 1, LS mean (95% CI)
[17] = Study 2, 100 mg once weekly, Week 3, LS mean (95% CI)

C#C[C@]1(CO)O[C@@H](n2cnc3c(N)nc(F)nc32)C[C@@H]1O [islatravir, 4'‐Ethynyl‐2‐fluoro‐2'‐deoxyadenosine]
protection from infection (SIV [1]): protected | time of peak plasma concentrations postdose ([2]; rhesus macaque, enteral administration): ~ 90 min | duration of declines in SIV RNA (SIV [3]): at least 7 days | adverse events considered related to islatravir (Study 1 [4]): none | changes in clinical laboratory values, vital signs, or ECG safety parameter values (Study 1 [4]): No clinically meaningful relationships | intensity of adverse events (Study 1 [4]): mild to moderate | total nonserious adverse events (Study 1 [4]): 30 | serious adverse events (Study 1 [4]; single doses up to 400 mg): no serious adverse events | tolerability (Study 1 [4]; single oral doses up to 400 mg): generally well‐tolerated | tolerability (HIV‐1; phase 1b single dose): generally well‐tolerated | suppression of HIV‐1 RNA (HIV‐1; single oral doses as low as 0.5 mg, day 7): greater than 1.0 log | decrease in plasma islatravir Cmax with a high‐fat meal (Study 1 [5]; 30 mg fed vs fasted): 49% | increase in plasma islatravir AUC0–∞ with a high‐fat meal (Study 1 [5]; 30 mg fed vs fasted): 10% | food effect on pharmacokinetics (Study 1 [5]; 30 mg with a high‐fat meal): no meaningful food effect | Tmax (Study 1 [5]; human, plasma, po, median time to maximum plasma concentration (Tmax), fasted state, single oral doses): 0.5 h | Accumulation ratio: week 3 / week 1, plasma islatravir AUC0–168 h (Study 2; Study 2, 10 mg once weekly): 1.22 (1.08, 1.36) h*μmol/L | Accumulation ratio: week 3 / week 1, plasma islatravir Cmax (Study 2; Study 2, 10 mg once weekly): 1.25 (0.82, 1.92) nmol/L | Accumulation ratio: week 3 / week 1, plasma islatravir AUC0–168 h (Study 2; Study 2, 30 mg once weekly): 1.22 (1.09, 1.37) h*μmol/L | Accumulation ratio: week 3 / week 1, plasma islatravir Cmax (Study 2; Study 2, 30 mg once weekly): 0.99 (0.64, 1.51) nmol/L | Accumulation ratio: week 3 / week 1, plasma islatravir AUC0–168 h (Study 2; Study 2, 100 mg once weekly): 1.25 (1.11, 1.40) h*μmol/L | Accumulation ratio: week 3 / week 1, plasma islatravir Cmax (Study 2; Study 2, 100 mg once weekly): 1.26 (0.82, 1.93) nmol/L | accumulation of islatravir in plasma (Study 2; Study 2, once‐weekly dosing for 3 weeks): little to no accumulation; also recorded: minimal accumulation | concentration at 48 h (Study 2; human, plasma, oral, 10 mg): < 1 ng/mL | concentration at 96 h (Study 2; human, plasma, oral, 10 mg): < 1 ng/mL | half-life (Study 2; human, plasma, oral, 10 mg): 16.5 h | half-life (Study 2; human, plasma, oral, 30 mg): 74.2 h | half-life (Study 2; human, plasma, oral, 100 mg): 87.1 h | AUC(0-t) (Study 2; [9]): 9.62 µM·h | AUC(0-t) (Study 2; [10]): 12 µM·h | Cmax (Study 2; [9]): 1470 nM | Cmax (Study 2; [10]): 1850 nM | changes in clinical laboratory values, vital signs, or ECG safety parameter values [6]: No clinically meaningful relationships | intensity of adverse events [6]: mild to moderate | total nonserious adverse events [6]: 12 | serious adverse events [6, 11]: no serious adverse events | tolerability [6, 11]: generally well‐tolerated

C#C[C@]1(COP(=O)(O)OP(=O)(O)OP(=O)(O)O)O[C@@H](n2cnc3c(N)nc(F)nc32)C[C@@H]1O [islatravir‐TP, 4'‐Ethynyl‐2‐fluoro‐2'‐deoxyadenosine triphosphate]
intracellular persistence of islatravir‐TP ([2]; preclinically): > 72 h | effect of food on islatravir‐TP AUC, Cmax, and C168 (Study 1 [7]; 30 mg with a high‐fat meal): largely unchanged; also recorded: did not affect | posterior probability that the true mean intracellular islatravir‐TP C168 h is greater than 0.53 pmol/10^6 cells (Study 1 [7]; doses of 15 mg and above): greater than 99% | Intracellular islatravir‐TP AUC0–168 h (Study 1 [7]; single oral 5 mg fasted): 91.6 (73.5–114) h*pmol/10^6cells | Intracellular islatravir‐TP AUC0–∞ (Study 1 [7]; single oral 5 mg fasted): 162 (120–217) h*pmol/10^6cells | Intracellular islatravir‐TP C168 h (Study 1 [7]; single oral 5 mg fasted): 0.29 (0.19–0.45) pmol/10^6 cells | Intracellular islatravir‐TP Cmax (Study 1 [7]; single oral 5 mg fasted): 1.06 (0.83–1.37) pmol/10^6cells | Intracellular islatravir‐TP AUC0–168 h (Study 1 [7]; single oral 15 mg fasted): 341 (274–425) h*pmol/10^6cells | Intracellular islatravir‐TP AUC0–∞ (Study 1 [7]; single oral 15 mg fasted): 670 (499–900) h*pmol/10^6cells | Intracellular islatravir‐TP C168 h (Study 1 [7]; single oral 15 mg fasted): 1.24 (0.80–1.92) pmol/10^6 cells | Intracellular islatravir‐TP Cmax (Study 1 [7]; single oral 15 mg fasted): 3.65 (2.85–4.69) pmol/10^6cells | Intracellular islatravir‐TP AUC0–168 h (Study 1 [7]; single oral 30 mg fasted): 871 (700–1080) h*pmol/10^6cells | Intracellular islatravir‐TP AUC0–∞ (Study 1 [7]; single oral 30 mg fasted): 1420 (1060–1900) h*pmol/10^6cells | Intracellular islatravir‐TP C168 h (Study 1 [7]; single oral 30 mg fasted): 2.76 (1.78–4.29) pmol/10^6 cells | Intracellular islatravir‐TP Cmax (Study 1 [7]; single oral 30 mg fasted): 8.21 (6.39–10.50) pmol/10^6cells | Intracellular islatravir‐TP Cmax (Study 1 [7]; single oral 30 mg fed): 7.85 (6.11–10.1) pmol/10^6cells | Intracellular islatravir‐TP AUC0–∞ (Study 1 [7]; single oral 30 mg fed, N = 4): 1370 (975–1920) ^g h*pmol/10^6cells | Intracellular islatravir‐TP AUC0–168 h (Study 1 [7]; single oral 30 mg fed, N = 5): 660 (520–838) ^f h*pmol/10^6cells | Intracellular islatravir‐TP C168 h (Study 1 [7]; single oral 30 mg fed, N = 5): 2.71 (1.67–4.40) ^f pmol/10^6 cells | Intracellular islatravir‐TP AUC0–168 h (Study 1 [7]; single oral 100 mg fasted): 1260 (1010–1560) h*pmol/10^6cells | Intracellular islatravir‐TP AUC0–∞ (Study 1 [7]; single oral 100 mg fasted): 2480 (1850–3330) h*pmol/10^6cells | Intracellular islatravir‐TP C168 h (Study 1 [7]; single oral 100 mg fasted): 4.79 (3.09–7.43) pmol/10^6 cells | Intracellular islatravir‐TP Cmax (Study 1 [7]; single oral 100 mg fasted): 13.8 (10.7–17.7) pmol/10^6cells | Intracellular islatravir‐TP AUC0–168 h (Study 1 [7]; single oral 200 mg fasted): 3100 (2490–3860) h*pmol/10^6cells | Intracellular islatravir‐TP AUC0–∞ (Study 1 [7]; single oral 200 mg fasted): 5180 (3850–6960) h*pmol/10^6cells | Intracellular islatravir‐TP C168 h (Study 1 [7]; single oral 200 mg fasted): 7.73 (4.98–12.0) pmol/10^6 cells | Intracellular islatravir‐TP Cmax (Study 1 [7]; single oral 200 mg fasted): 38.4 (29.9–49.3) pmol/10^6cells | Intracellular islatravir‐TP AUC0–168 h (Study 1 [7]; single oral 400 mg fasted): 5300 (4260–6580) h*pmol/10^6cells | Intracellular islatravir‐TP AUC0–∞ (Study 1 [7]; single oral 400 mg fasted): 9320 (6950–12500) h*pmol/10^6cells | Intracellular islatravir‐TP C168 h (Study 1 [7]; single oral 400 mg fasted): 18.3 (11.8–28.4) pmol/10^6 cells | Intracellular islatravir‐TP Cmax (Study 1 [7]; single oral 400 mg fasted): 63.6 (49.6–81.6) pmol/10^6cells | Islatravir‐TP AUC0–168 h [8, 12]: 341 (256, 454) h*pmol/10^6 cells | Islatravir‐TP Cmax [8, 12]: 3.79 (2.68, 5.34) pmol/10^6 cells | Islatravir‐TP AUC0–168 h [8, 13]: 476 (357, 634) h*pmol/10^6 cells | Islatravir‐TP Cmax [8, 13]: 6.38 (4.52, 9.00) pmol/10^6 cells | Islatravir‐TP AUC0–168 h [8, 14]: 1160 (872, 1550) h*pmol/10^6 cells | Islatravir‐TP Cmax [8, 14]: 13.2 (9.34, 18.6) pmol/10^6 cells | Islatravir‐TP AUC0–168 h [8, 15]: 1570 (1180, 2100) h*pmol/10^6 cells | Islatravir‐TP Cmax [8, 15]: 19.6 (13.9, 27.7) pmol/10^6 cells | Islatravir‐TP AUC0–168 h [8, 16]: 3150 (2370, 4200) h*pmol/10^6 cells | Islatravir‐TP C168 [8, 16]: 13.5 (10.4, 17.6) pmol/10^6 cells | Islatravir‐TP Cmax [8, 16]: 31.3 (22.2, 44.2) pmol/10^6 cells | Islatravir‐TP AUC0–168 h [8, 17]: 4740 (3560, 6320) h*pmol/10^6 cells | Islatravir‐TP Cmax [8, 17]: 46.7 (33.1, 65.9) pmol/10^6 cells | islatravir‐TP C168 h versus pharmacokinetic target ([8]; Study 2, after the first weekly dose at all dose levels, posterior probability calculation): > 0.53 pmol/10^6 cells | accumulation of intracellular islatravir‐TP ([8]; Study 2, multiple weekly doses of 30 and 100 mg): modest degree of accumulation | accumulation of intracellular islatravir‐TP ([8]; Study 2, multiple weekly doses of 30 and 100 mg, listed as islatravir‐triphosphate): modest degree | accumulation of intracellular islatravir‐TP ([8]; Study 2, weekly administration): ~1.5 fold | Tmax ([8]; 10 mg): 48 h | Tmax ([8]; 30 mg): 9 h | Tmax ([8]; 100 mg): 18 h

Reference: publication PMC8504818 (Clinical and Translational Science, 2021)
